# PfHsp90 set2 = growth inhibition of PfHsp90-expressing yeast, primary screen, antimalarial PfHsp90 inhibitor project, S. cerevisiae, BacTiter-Glo luminescence, single point, set 2. AID 504621, 2011. BacTiter-Glo ATP, 48 h; yeast lacking PDR1 and PDR3 efflux regulators. actives 0.32% (n = 310,000). inhibition, % at 9.4 µM;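 active means every replicate shows inhibition above about 80%, whatever the replicate mean, limit read from the data; inconclusive means mean inhibition reaches the set limit but some replicate falls short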;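 further: 0% = DMSO neutral controls and 100% = 20 µM radicicol positive controls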
# CSC inhib = cancer stem cell viability inhibitors, primary screen, luminescence | cancer stem cell-like cells viability | inhibition, % at 7.5 µM | actives 1.1% (n = 300,000) | AID 2717, 2010; in the data active means inhibition above about 75%; inconclusive means no clear call, values can overlap the other calls; tested in HMLE shEcad cells
# FN deposit inh = inhibitors of fibronectin matrix deposition, primary screen, AH1F cells, Alexa488-fibronectin fluorescence, plate reader. AH1F fibroblasts, overnight. inhibition, % at 12.6 µM. actives 0.086% (n = 350,000). AID 743247, 2014;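 active means mean inhibition across replicates of 30% or more, regardless of how many single replicates reach that level; inconclusive means mean under 30% yet at least half of replicates reach 30%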;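 further: positive control wells lacked labelled fibronectin entirely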
#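 Material: AH1F fibroblast monolayer depositing Alexa488-labelled fibronectin into matrix / Amount: 10000 AH1F cells per well / Signal: fluorescence 485/525 nm / Medium: DMEM, 2% serum / Compound: single dose, pinned / Incubation: 1 h cell adhesion before compound, then overnight fibronectin incubation / Reagent: Alexa488-FN, 24 nM final / Read-out: inhibition of fibronectin deposition signal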
# SKKanGAS inh = S. pyogenes SKKanGAS growth inhibitors in kanamycin, primary screen, streptokinase expression inhibitor project, SKKanGAS strain, BacTiter-Glo luminescence; 6 h; inhibition, % at 7.5 µM; actives 1.3% (n = 300,000);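 active means mean replicate score, as percent of positive control median, at least 50; inconclusive means mean below 50 but one replicate at or above 50; inactive means mean and every replicate below 50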;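 further: strain carries kanamycin resistance gene driven by streptokinase promoter and grows in 40 µg/ml kanamycin; loss of luminescence reflects streptokinase promoter inhibition or plain growth inhibition; 0% = median of DMSO wells and 100% = positive control at its reference dose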
# PglD inh = C. jejuni PglD acetyltransferase inhibitors, primary screen, biochemical, DTNB colorimetric, single point | UDP-N-acetylbacillosamine N-acetyltransferase PglD (Campylobacter jejuni) | purified PglD enzyme, DTNB colorimetric CoA detection | inhibition, % at 12.5 µM | actives 0.098% (n = 360,000) | AID 602405, 2012; in the data active means inhibition above about 16%, passing the limit was not always enough; inconclusive means no clear call, values can overlap the other calls
# Rtt109 Vps75 = inhibitors of C. albicans Rtt109/Vps75 HAT, primary screen, biochemical, ThioGlo CoA-SH fluorescence, plate reader | Histone acetyltransferase RTT109 (Candida albicans (strain SC5314 / ATCC MYA-2876)), … | purified Rtt109/Vps75, 4 h | inhibition, % at 34.9 µM | actives 0.16% (n = 330,000) | AID 540336, 2011;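 active means inhibition of at least 50% in every replicate; inconclusive means best replicate reaches 50% inhibition but some replicates fall short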
# Target sequence (Q5AAJ8 whole entry, looked up): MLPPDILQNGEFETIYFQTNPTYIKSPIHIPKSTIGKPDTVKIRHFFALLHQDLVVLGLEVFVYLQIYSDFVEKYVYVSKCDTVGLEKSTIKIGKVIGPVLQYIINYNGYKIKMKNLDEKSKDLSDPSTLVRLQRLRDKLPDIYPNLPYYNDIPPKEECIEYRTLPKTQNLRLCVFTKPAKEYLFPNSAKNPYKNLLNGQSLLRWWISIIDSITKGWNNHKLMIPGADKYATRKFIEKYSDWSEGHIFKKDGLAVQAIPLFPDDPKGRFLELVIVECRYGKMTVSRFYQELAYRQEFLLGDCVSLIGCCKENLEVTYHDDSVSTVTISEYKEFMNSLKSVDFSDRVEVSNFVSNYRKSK
# Starred values were filed as active, the others as inactive; ? = inconclusive; . = no result shown. Hits are enriched below; roughly 1.7% of the tested compounds scored in any of these assays.
SMILES,PfHsp90 set2,CSC inhib,FN deposit inh,SKKanGAS inh,PglD inh,Rtt109 Vps75
C[C@@H]1CN([C@@H](C)CO)C(=O)c2cc(NC(=O)Nc3ccc(F)cc3)ccc2O[C@H]1CN(C)C(=O)Nc1ccccc1,.,.,.,.,-5.6,.
O=c1c2ccccc2sn1-c1nccs1,35.2,.,37.9*,-5.7,.,6.7
O=C(Nc1ccc2c(c1)CCC2)c1ccc(F)cc1,9.0,12.1,-6.0,-3.7,3.0,-3.1
CCNC(=S)N/N=C/c1cn(Cc2ccc(F)cc2)c2ccccc12,9.1,89.6*,-0.4,21.9,.,-11.7
O=C(C[C@@H]1C[C@H]2c3cc(NC(=O)NC4CCCC4)ccc3O[C@H]2[C@@H](CO)O1)NCc1cccc(F)c1,.,.,.,.,1.2,.
O=c1c2ccccc2nc2n1CCC2,18.9,5.3,1.6,-6.4,.,26.4
Cc1cc(N=Nc2ccccc2C(=O)O)c(C)c(C)c1O,99.5*,-2.2,-6.1,28.2,.,37.5
CC1CCCCN1S(=O)(=O)c1ccc(C(=O)Nc2nnc(-c3ccccc3Cl)o2)cc1 (stereo not drawn),0.3,42.0,.,96.9*,6.1,-1.6
C[C@@H]1CN([C@H](C)CO)C(=O)c2cc(NC(=O)c3ccncc3)ccc2O[C@@H]1CN(C)C(=O)NC1CCCCC1,.,.,.,.,-2.1,.
OCCCNc1cc(-c2ccccc2)nc2cc(-c3ccc(F)cc3)nn12,9.9,83.5*,5.2,30.2,-3.1,-0.3
Cc1cccc(-c2oc3ccccc3c2C#CCCO)c1,-6.7,89.5*,5.1,2.9,3.1,1.9
O=C(Nc1ncc(Cc2cccc(Cl)c2)s1)c1cccs1,-17.0,.,.,95.0*,5.6,3.2
COc1cccc(C(=O)Nc2ccc(-c3nc4ccccc4o3)c(O)c2)c1,12.0,22.2,.,28.2,0.2,-170.3
C[C@H](CO)N1C[C@H](C)[C@H](CN(C)Cc2ccc(C(=O)Nc3ccccc3N)cc2)Oc2ccc(NS(=O)(=O)c3ccccc3)cc2C1=O,.,.,.,.,0.2,.
CCOc1ccccc1C(=O)Nc1cc(Cl)ccc1O,37.1,.,.,54.1*,-0.1,13.3
O=c1cc(-c2ccccc2)[nH]n1-c1ccccc1,22.1,.,0.4,.,-2.8,-0.9
FC(F)(F)c1cc(CCN2CCNC[C@H]2Cc2cccc3ccccc23)cc(C(F)(F)F)c1,5.6,?,-0.1,69.8*,3.7,0.3
C[C@@H]1CCCCO[C@H](CN(C)Cc2ccc(C(=O)O)cc2)[C@H](C)CN([C@@H](C)CO)C(=O)c2cc(NS(C)(=O)=O)ccc2O1,.,.,.,.,-1.5,.
COc1ccc2nc(N3C(=O)CC(Cc4cc(C)cc(C)c4)C3=O)sc2c1 (stereo not drawn),-14.2,1.4,.,18.2,-0.8,9.2
O=C(/C=C/c1c(F)cccc1Cl)c1ccc(O)cc1,-78.2,67.5*,16.7,17.9,.,-0.2
COc1ccc(S(=O)(=O)Nc2ccc3c(c2)C(=O)N([C@@H](C)CO)C[C@H](C)[C@@H](CN(C)C(=O)C2CCCCC2)OCCCC[C@@H](C)O3)cc1,.,.,.,.,-0.3,.
OCCCn1c(C2CCCN2c2nc(-c3ccc(F)cc3)cs2)nc2cc(C(F)(F)F)ccc21 (stereo not drawn),.,-8.8,-14.5,33.4,0.2,8.6
Clc1ccccc1OCCCCn1ccnc1,-7.6,1.3,.,58.7*,3.6,-20.1
COc1ccc(S(=O)(=O)Nc2ccc3c(c2)CC(=O)N([C@@H](C)CO)C[C@H](C)[C@H](CN(C)C(=O)Nc2cccc4ccccc24)O3)cc1,.,.,2.1,.,1.0,.
CN1/C(=C\C(=O)Nc2ccc(Br)cc2)C(C)(C)c2ccccc21,9.0,76.3*,-0.9,70.7*,-12.7,39.4
S=c1[nH]c(-c2ccccc2)cn1/N=C/c1ccccc1Br,-51.8,22.8,4.0,10.8,0.5,-6.7

# Compound activity (PubChem BioAssay)
